ChEMBL document CHEMBL3228030, “Bicyclic pyrazolines, potential central nervous system depressants and antiinflammatory agents” (J Med Chem, 1979)
The source made the active and inactive calls. The rule behind the calls is not given here.

Legend:
Rattus norvegicus [1] = experiment: Central nervous system activity in ip dosed rat assessed as induction of depressant; type: functional
Method in brief: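 Young adult female rats received 5% solutions or dispersions (two drops Tween 80) in water at 200, 100 and 50 mg/kg. Compounds active at 50 mg/kg were also given at 25 and 12.5 mg/kg. The ED value was the lowest dose that decreased motor activity in 2/2 rats.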

Rattus norvegicus [2] = experiment: Antiinflammatory activity in Sprague-Dawley rat assessed as inhibition of carrageenan-induced paw edema at 150 mg/kg, po after 3 hrs; type: functional
Method in brief: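 Given by mouth in 1 mL water or 1% aqueous sodium carboxymethylcellulose to adult Charles River Sprague-Dawley rats (seven per group), 2 h before a footpad injection of 0.05 mL 1% carrageenan in pyrogen-free saline. After 3 h, rats were killed and paws removed and weighed, with the contralateral paw as control. Read-out was percent inhibition of edema.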

Rattus norvegicus [3] = experiment: Toxicity in rat at 100 mg/kg, ip; type: organism-based; set-up: dose 100 mg/kg, route intraperitoneal; details: in vivo
Rattus norvegicus [4] = experiment: Central nervous system activity in rat assessed as induction of depressant at 100 mg/kg, po; type: functional, organism-based; set-up: dose 100 mg/kg
[5] = Toxicity in po dosed Sprague-Dawley rat; type: organism-based; details: in vivo
Rattus norvegicus [6] = experiment: Toxicity in Sprague-Dawley rat assessed as induction of ulcer at 150 to 600 mg/kg, po after 6 hrs; type: organism-based; set-up: dose 150-600 mg/kg, route oral; details: in vivo
Method in brief: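 Male Sprague-Dawley rats were kept without food pellets, with free access to water containing 5% dextrose, for 48 h. The compound, dissolved or suspended in water, was then given by gavage at 150, 300 and 600 mg/kg, eight rats per dose.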

SMILES | ED (Rattus norvegicus [1]) | inhibition in vivo at 150 mg/kg (Rattus norvegicus [2]) | also measured
CC(=O)N1C/C(=C\c2ccccc2)C2=NN(C)C(c3ccccc3)C2C1 (configuration not stated) | 100 mg/kg |  | 
CN1C/C(=C\c2ccccc2)C2=NN(CC(F)(F)F)C(c3ccccc3)C2C1.Cl (configuration not stated) | 100 mg/kg | 27% | 
CN(C)CCCN1N=C2/C(=C/c3ccccc3)CN(C)CC2C1c1ccccc1.Cl (configuration not stated) | 100 mg/kg |  | 
CN1CCN(CCCN2N=C3/C(=C\c4ccccc4)CCCC3C2c2ccccc2)CC1.O=C(O)/C=C\C(=O)O (configuration not stated) | 200 mg/kg |  | 
CC(=O)CCN1C/C(=C\c2ccccc2)C2=NN(C)C(c3ccccc3)C2C1.Cl (configuration not stated) | >200 mg/kg |  | 
C(=C1\CCCC2C1=NN(CCCN1CCCCC1)C2c1ccccc1)/c1ccccc1.O=C(O)/C=C\C(=O)O (configuration not stated) | 200 mg/kg |  | 
CN(C)CCN1N=C2/C(=C/c3ccccc3)CN(C)CC2C1c1ccccc1.Cl (configuration not stated) | 25 mg/kg |  | Activity (Rattus norvegicus [3]): Toxic
CN1C/C(=C\c2ccccc2)C2=NN(CCO)C(c3ccccc3)C2C1.Cl (configuration not stated) | 200 mg/kg | 41% | 
CN1N=C2/C(=C/c3ccccc3)CNCC2C1c1ccccc1.Cl (configuration not stated) | 12.5 mg/kg |  | Activity (Rattus norvegicus [4]): Active
CCN(CC)CCCN1N=C2/C(=C\c3ccccc3)CCCC2C1c1ccccc1.O=C(O)/C=C\C(=O)O (configuration not stated) | 100 mg/kg |  | 
CNC(=O)N1C/C(=C\c2ccccc2)C2=NN(C)C(c3ccccc3)C2C1.Cl (configuration not stated) | >200 mg/kg |  | 
CN(C)CCCN1N=C2/C(=C\c3ccccc3)CCCC2C1c1ccccc1.O=C(O)C(=O)O (configuration not stated) | 50 mg/kg |  | 
CN1C/C(=C\c2ccc(Cl)cc2)C2=NN(C)C(c3ccc(Cl)cc3)C2C1.Cl (configuration not stated) | >200 mg/kg | 17% | 
CC(=O)N1N=C2/C(=C/c3ccccc3)CN(C)CC2C1c1ccccc1.Cl (configuration not stated) | 200 mg/kg |  | 
CN(C)CCN1N=C2/C(=C\c3ccccc3)CCCC2C1c1ccccc1.O=C(O)/C=C\C(=O)O (configuration not stated) | 100 mg/kg |  | 
CN1C/C(=C\c2ccccc2Cl)C2=NN(C)C(c3ccccc3Cl)C2C1.Cl (configuration not stated) | >200 mg/kg |  | 
CCN1C/C(=C\c2ccccc2)C2=NN(C)C(c3ccccc3)C2C1.Cl (configuration not stated) | 200 mg/kg |  | 
CCCCN1N=C2/C(=C/c3ccccc3)CN(C)CC2C1c1ccccc1.Cl (configuration not stated) | >200 mg/kg | 26% | 

SMILES | ED (Rattus norvegicus [1]) | inhibition in vivo at 150 mg/kg (Rattus norvegicus [2]) | also measured
CCCC(C)(COC(N)=O)COC(N)=O [MEPROBAMATE] | 50 mg/kg |  | 
CN1N=C2/C(=C/c3ccccc3)CN(C(=N)N)CC2C1c1ccccc1.Cl (configuration not stated) | 200 mg/kg |  | 
CN1N=C2/C(=C\c3ccccc3)CCCC2C1c1ccccc1 (configuration not stated) | >200 mg/kg |  | 
CCCCN1C/C(=C\c2ccccc2)C2=NN(C)C(c3ccccc3)C2C1.Cl (configuration not stated) | 100 mg/kg |  | 
CCCCC1C(=O)N(c2ccccc2)N(c2ccccc2)C1=O [PHENYLBUTAZONE] |  | 51% | LD50 [5]: 1200 mg/kg; Activity (Rattus norvegicus [6]): Non-toxic
CN1N=C2/C(=C/c3ccccc3)CN(C(N)=O)CC2C1c1ccccc1 (configuration not stated) | >200 mg/kg |  | 
CN(C)CCCN1N=C2/C(=C/c3ccccc3)CN(CCc3ccccc3)CC2C1c1ccccc1.O=C(O)/C=C\C(=O)O (configuration not stated) | >200 mg/kg |  | 
CCC(=O)N1C/C(=C\c2ccccc2)C2=NN(C)C(c3ccccc3)C2C1 (configuration not stated) | 200 mg/kg |  | 
C(=C1\CCCC2C1=NN(CCCN1CCOCC1)C2c1ccccc1)/c1ccccc1.Cl (configuration not stated) | 100 mg/kg | 30% | 
CN1C/C(=C\c2ccccc2)C2=NNC(c3ccccc3)C2C1.Cl (configuration not stated) | 50 mg/kg |  | 
CN1C/C(=C\c2cccc(Cl)c2)C2=NN(C)C(c3cccc(Cl)c3)C2C1.Cl (configuration not stated) | >200 mg/kg |  | 
CN1C/C(=C\c2ccccc2)C2=NN(CCCc3ccccc3)C(c3ccccc3)C2C1.Cl (configuration not stated) | >200 mg/kg |  | 
CCN1N=C2/C(=C/c3ccccc3)CN(C)CC2C1c1ccccc1.Cl (configuration not stated) | >200 mg/kg |  | 
CN1N=C2/C(=C/c3ccccc3)CN(Cc3ccccc3)CC2C1c1ccccc1.Cl (configuration not stated) | 100 mg/kg | 0% | 
COc1ccc(/C=C2\CN(C)CC3C2=NN(C)C3c2ccc(OC)cc2)cc1.Cl (configuration not stated) | >200 mg/kg | 29% | 
CCCN1N=C2/C(=C/c3ccccc3)CN(C)CC2C1c1ccccc1.O=P(O)(O)O (configuration not stated) | 100 mg/kg | 47% | LD50 [5]: 5400 mg/kg; Activity (Rattus norvegicus [6]): Non-toxic
CN1C/C(=C\c2ccccc2)C2=NN(C)[C@@H](c3ccccc3)[C@@H]2C1.Cl | 50 mg/kg | 22% | 
CN1N=C2/C(=C/c3ccccc3)CN(CCc3ccccc3)CC2C1c1ccccc1.Cl (configuration not stated) | 100 mg/kg | 32% | 
